This passage reports Ki, IC50 and inhibition results from article PMC5518655 (Acta Pharmaceutica Sinica. B, 2017).

What is called Ki is a dissociation constant, usually derived from enzyme kinetics or from competition with a known ligand. By IC50 is commonly meant the concentration that gives 50% inhibition.

Structures are written as SMILES.

One assay deals with DEN2 serine protease. The note with it: cited from earlier work.
The target in another assay is DENV2 NS2B/NS3 protease (Dengue virus type 2, UniProt P14340). In words: In vitro DENV2 NS2B/NS3 protease assay with fluorogenic peptide substrate. In kind it is biochemical. As to conditions: for inhibition at 50 µM: read-out: inhibition at 50 µmol/L (preliminary screening). In a few lines: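 Screened at 50 µmol/L; IC50 measured only when inhibition exceeded 10%. DENV2 NS2B-NS3 (0.57 µmol/L) and test compound in DMSO, in Tris–HCl pH 8.5, preincubated 10 min at 37 °C, 200 rpm. […] added, shaken 60 min more; fluorescence read, blank-subtracted. Triplicates, 3 independent experiments, mean±SD; IC50 read graphically from log concentration vs % inhibition.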
Chain of DENV2 NS2B/NS3 protease (P14340 1476-2093 limits assumed): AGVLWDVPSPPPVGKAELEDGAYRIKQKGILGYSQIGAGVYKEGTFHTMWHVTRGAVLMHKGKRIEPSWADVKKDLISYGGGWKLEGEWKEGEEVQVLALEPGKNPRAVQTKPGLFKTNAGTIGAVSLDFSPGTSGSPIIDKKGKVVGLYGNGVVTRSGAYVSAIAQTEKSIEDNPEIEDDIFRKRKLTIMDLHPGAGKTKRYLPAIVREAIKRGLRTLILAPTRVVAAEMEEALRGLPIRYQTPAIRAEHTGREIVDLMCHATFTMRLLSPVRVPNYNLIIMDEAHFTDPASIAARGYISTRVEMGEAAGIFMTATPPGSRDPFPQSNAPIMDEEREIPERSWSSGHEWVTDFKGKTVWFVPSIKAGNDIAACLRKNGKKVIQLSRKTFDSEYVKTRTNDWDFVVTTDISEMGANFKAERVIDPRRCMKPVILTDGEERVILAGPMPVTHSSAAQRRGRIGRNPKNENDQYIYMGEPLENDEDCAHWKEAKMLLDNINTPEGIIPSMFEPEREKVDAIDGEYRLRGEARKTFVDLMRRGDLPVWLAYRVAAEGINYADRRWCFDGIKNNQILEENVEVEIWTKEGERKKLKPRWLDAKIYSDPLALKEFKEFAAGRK
Chain of DENV2 NS2B/NS3 protease (P14340 1346-1475 partner limits assumed): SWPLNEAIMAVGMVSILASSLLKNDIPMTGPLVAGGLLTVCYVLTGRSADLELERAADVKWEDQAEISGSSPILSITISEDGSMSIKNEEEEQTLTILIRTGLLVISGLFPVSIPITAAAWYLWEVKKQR

On to `CC(C)=CC[C@@H]1C(C)=CC[C@@H](c2ccccc2)[C@@H]1C(=O)c1c(O)cc(O)cc1O` [4-hydroxypanduratin A], for which the Ki on DEN2 serine protease is 21 µM.

`COc1cc(O)c(C(=O)[C@@H]2[C@H](CC=C(C)C)C(C)=CC[C@H]2c2ccccc2)c(O)c1` [Panduratin A, panduratin A, reference compound] gave an IC50 at DENV2 NS2B/NS3 protease of 57.3 ± 1.3 µM. In addition, at DEN2 serine protease, the Ki is 25 µM.

As for `COc1ccc(C(=O)CN2CC(=Cc3ccc([N+](=O)[O-])cc3)C(=O)C(=Cc3ccc([N+](=O)[O-])cc3)C2)cc1` [Compound 4j, 1-(2-(4-Methoxyphenyl)-2-oxoethyl)-3,5-bis(4-nitrobenzylidene)piperidin-4-one], at DENV2 NS2B/NS3 protease, inhibition was half-maximal at 16.2 ± 1.3 µM (IC50) and the inhibition at 50 µM is greater than 10%.

Turning to `O=C1C(=Cc2ccc([N+](=O)[O-])cc2)CN(CC(=O)c2ccc(F)cc2)CC1=Cc1ccc([N+](=O)[O-])cc1` [Compound 4e, 1-(2-(4-Fluorophenyl)-2-oxoethyl)-3,5-bis(4-nitrobenzylidene)piperidin-4-one], at DENV2 NS2B/NS3 protease, the IC50 was 15.2 ± 1.1 µM and the inhibition at 50 µM was greater than 10%.
